Calls of active or inactive are those of the source. No cut-off for these calls is given here.
Assays:
[1] = system: Sindbis virus; experiment: Antiviral activity against […] virus infected in african green monkey Vero cells assessed as inhibition of virus-induced cytopathic effect up to 200 uM after 3 days; assay type: functional, organism-based
Outline: (§1)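 Confluent cell monolayers in MEM with 10% FCS, 2 mM L-glutamine and 0.075% bicarbonate were inoculated with 100 times the 50% cell culture infective dose. Compounds were added after 1–2 h of virus adsorption. Cytopathic effect was scored microscopically at about 3 days as a percentage of untreated controls, and EC50 was read from graphical plots.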

[2] = system: HeLa; experiment: Cytotoxicity against human HeLa cells up to 200 uM after 3 days by MTS assay; assay type: cell-based; conditions: 72 h
[3] = system: Human immunodeficiency virus 1; experiment: Antiviral activity against HIV1 NL4-3 infected in MAGI-CCR5 cells at 400 uM after 2 days; assay type: functional, organism-based
Outline: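 HIV-1 NL4.3 stock came from 293T cells transfected with the molecular clone and was titred by p24. MAGI-CCR5 cells (10^4 cells, integrated HIV promoter–LacZ reporter, in DMEM with 10% FBS) were pretreated for 4 h with 0–400 µM compound. They were then spinoculated with 100 ng CAp24 and grown with compound. After 2 days, cells were stained for β-galactosidase and blue cells counted; EC50 is a 50% drop in blue cells.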

[4] = system: CCRF-CEM; experiment: Stability in human CEM cells by HPLC; assay type: ADME, cell-based
Outline: (§2)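 CEM-SS cells were washed in PBS, resuspended at 30×10^6 cells/mL in 10 mM Tris–HCl, 140 mM KCl (pH 7.4), sonicated and clarified at 10,000 g. Compound (0.1 mM initial) was incubated in the extract at 37 °C. Aliquots were frozen at −80 °C and analysed by on-line cleaning C18 HPLC to derive half-life.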

[5] = system: Human respirovirus 3; experiment: Antiviral activity against Parainfluenza virus 3 infected in african green monkey Vero cells assessed as inhibition of virus-induced cytopathic effect up to 200 uM after 3 days; assay type: functional, organism-based; outline: as §1
[6] = system: Coxsackievirus B4; experiment: Antiviral activity against Coxsackievirus B4 virus infected in human HeLa cells assessed as inhibition of virus-induced cytopathic effect up to 200 uM after 3 days; assay type: functional, organism-based; outline: as §1
[7] = system: Human alphaherpesvirus 2; experiment: Antiviral activity against HSV2 infected in human HEL cells assessed as inhibition of virus-induced cytopathic effect up to 200 uM after 3 days; assay type: functional, organism-based; outline: as §1
[8] = Cytotoxicity against human MAGI-CCR5 cells at 400 uM; assay type: cell-based; conditions: magi-ccr5, 400 µM
Outline: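 MAGI-CCR5 cells were exposed to 0–400 µM compound. CC50 is the concentration inhibiting cell proliferation by 50%.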

[9] = system: Human alphaherpesvirus 1; experiment: Antiviral activity against HSV1 infected in human HEL cells assessed as inhibition of virus-induced cytopathic effect up to 200 uM after 3 days; assay type: functional, organism-based; outline: as §1
[10] = system: Vaccinia virus; experiment: Antiviral activity against Vaccinia virus infected in human HEL cells assessed as inhibition of virus-induced cytopathic effect up to 200 uM after 3 days; assay type: functional, organism-based; conditions: Orthopoxvirus vaccinia
[11] = system: Punta Toro virus; experiment: Antiviral activity against Punta Toro virus infected in african green monkey Vero cells assessed as inhibition of virus-induced cytopathic effect up to 200 uM after 3 days; assay type: functional, organism-based; outline: as §1
[12] = Chemical stability in PBS of pH 1.2 by HPLC; assay type: physicochemical; conditions: buffer
Outline: (§3)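 Compound at an initial 0.1 mM was incubated at 37 °C in buffer at pH 1.2, 7.3 or 11.5. Timed aliquots were frozen at −80 °C and analysed directly by on-line precolumn-cleaning C18 HPLC (0.05 M TEAB to TEAB/CH3CN gradient). Half-lives of decomposition were calculated.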

[13] = system: Mammalian orthoreovirus 1; experiment: Antiviral activity against Reovirus 1 infected in african green monkey Vero cells assessed as inhibition of virus-induced cytopathic effect up to 200 uM after 3 days; assay type: functional, organism-based; outline: as §1
[14] = Chemical stability in PBS of pH 7.3 by HPLC; assay type: physicochemical; conditions: buffer; outline: as §3
[15] = Chemical stability in PBS of pH 11.5 by HPLC; assay type: physicochemical; conditions: buffer; outline: as §3
[16] = system: CCRF-CEM; experiment: Cytotoxicity against human CEM cells at 400 uM after 3 days by MTS assay; assay type: cell-based; conditions: 72 h
[17] = system: Vero; experiment: Cytotoxicity against african green monkey Vero cells up to 200 uM after 3 days by MTS assay; assay type: cell-based; conditions: chlorocebus sabaeus, 72 h
[18] = Cytotoxicity against human HuH5.2 cells up to 200 uM after 3 days by MTS assay; assay type: cell-based; conditions: huh-5-2, 72 h
Outline: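 Parallel Huh-5-2 cultures were seeded at 7000 cells/well and treated like the replicon assay without luciferase reagents. Proliferation was measured 3 days after compound addition by MTS bioreduction to formazan, read in a plate reader.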

[19] = system: Hepatitis C virus; experiment: Antiviral activity against HCV 1b infected in Huh-5-2 cells assessed as inhibition of subgenomic replication; assay type: functional, organism-based; conditions: Hepacivirus hominis, genotype 1b
Outline: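 Huh-5-2 cells carry an HCV genotype 1b subgenomic replicon (I389luc-ubi-neo/NS3-3'/5.1) with a firefly luciferase fusion. They were seeded at 7000 cells/well without G418 and allowed to adhere for 24 h. Five 5-fold dilutions starting at 100 µM were then added for 72 h at 37 °C. Luciferase signal was expressed as % of untreated cultures to give EC50. Interferon alfa 2a (500 IU) served as positive control.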

[20] = system: Human immunodeficiency virus 2; experiment: Antiviral activity against HIV2 ROD infected in human CEM cells at 400 uM after 4 to 5 days; assay type: functional, organism-based; conditions: ISOLATE ROD, CCRF-CEM
Outline: (§4)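 CEM cells (4.5×10^5/ml) were infected at 100 CCID50 per ml, mixed 1:1 with compound dilutions and incubated at 37 °C. Giant-cell formation was scored microscopically after 4–5 days. EC50 is the concentration preventing syncytium formation by 50%.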

[21] = system: Vesicular stomatitis virus; experiment: Antiviral activity against VSV infected in human HEL cells assessed as inhibition of virus-induced cytopathic effect up to 200 uM after 3 days; assay type: functional, organism-based
[22] = Chemical stability in culture media by HPLC; assay type: physicochemical
Outline: (§5)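 Compound at an initial 0.1 mM was incubated at 37 °C in RPMI 1640 containing 10% heat-inactivated fetal calf serum. Aliquots were frozen at −80 °C and analysed by on-line precolumn-cleaning reversed-phase C18 HPLC with a TEAB/acetonitrile gradient. Decomposition half-lives were calculated.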

[23] = system: HEL; experiment: Cytotoxicity against human HEL cells up to 200 uM after 3 days by MTS assay; assay type: cell-based; conditions: 72 h
[24] = system: Human immunodeficiency virus 1; experiment: Antiviral activity against HIV1 3B infected in human CEM cells at 400 uM after 4 to 5 days; assay type: functional, organism-based; conditions: CCRF-CEM; outline: as §4
[25] = system: Respiratory syncytial virus; experiment: Antiviral activity against RSV infected in human HeLa cells assessed as inhibition of virus-induced cytopathic effect up to 200 uM after 3 days; assay type: functional, organism-based; outline: as §1
[26] = Chemical stability assessed as half life of degradation in PBS of pH 11.5 by HPLC; assay type: physicochemical
Outline: (§6)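 Compound at 0.1 mM initial concentration in buffer, incubated at 37 °C. Aliquots were taken at set times, frozen at −80 °C, then analysed by on-line cleaning-precolumn reversed-phase HPLC (C18, TEAB/acetonitrile gradient). Decomposition half-life was calculated, with products identified by co-injection with authentic samples.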

[27] = Chemical stability assessed as half life of degradation in culture media by HPLC; assay type: physicochemical; outline: as §5
[28] = Stability in human CEM cells assessed as half life of degradation by HPLC; assay type: ADME, cell-based; conditions: CEM (CCRF-CEM) cells; outline: as §2
[29] = Chemical stability assessed as half life of degradation in PBS of pH 1.2 by HPLC; assay type: physicochemical; outline: as §6
[30] = Chemical stability assessed as half life of degradation in PBS of pH 7.3 by HPLC; assay type: physicochemical; outline: as §6

## Cc1cn([C@H]2C[C@H](N=[N+]=[N-])[C@@H](CC[PH](=O)O)O2)c(=O)[nH]c1=O
[1]
  Activity: inactive
[2]
  Activity: Non-toxic
[3]
  Activity: inactive
[4]
  Stability: Stable
[5]
  Activity: inactive
[6]
  Activity: inactive
[7]
  Activity: inactive
[8]
  Activity: Non-toxic
[9]
  Activity: inactive
[10]
  Activity: inactive
[11]
  Activity: inactive
[12]
  Stability: Stable
[13]
  Activity: inactive
[14]
  Stability: Stable
[15]
  Stability: Stable
[16]
  Activity: Non-toxic
[17]
  Activity: Non-toxic
[18]
  Activity: Non-toxic
[19]
  Activity: inactive
[20]
  Activity: inactive
[21]
  Activity: inactive
[22]
  Stability: Stable
[23]
  Activity: Non-toxic
[24]
  Activity: inactive
[25]
  Activity: inactive

## BP(=O)(O)CC[C@@H]1C=C[C@H](n2cc(C)c(=O)[nH]c2=O)O1
[1]
  Activity: inactive
[2]
  Activity: Non-toxic
[3]
  Activity: inactive
[5]
  Activity: inactive
[6]
  Activity: inactive
[7]
  Activity: inactive
[8]
  Activity: Non-toxic
[9]
  Activity: inactive
[10]
  Activity: inactive
[11]
  Activity: inactive
[26]
  half-life: > 48 h
[13]
  Activity: inactive
[16]
  Activity: Non-toxic
[17]
  Activity: Non-toxic
[27]
  half-life: 1.6 h
[28]
  half-life: 3 h
[18]
  Activity: Non-toxic
[19]
  Activity: inactive
[20]
  Activity: inactive
[21]
  Activity: inactive
[23]
  Activity: Non-toxic
[24]
  Activity: inactive
[25]
  Activity: inactive
[29]
  half-life: 16 h
[30]
  half-life: 22 h

## Cc1cn([C@H]2C=C[C@@H](CC[PH](=O)O)O2)c(=O)[nH]c1=O
[1]
  Activity: inactive
[2]
  Activity: Non-toxic
[3]
  Activity: inactive
[5]
  Activity: inactive
[6]
  Activity: inactive
[7]
  Activity: inactive
[8]
  Activity: Non-toxic
[9]
  Activity: inactive
[10]
  Activity: inactive
[11]
  Activity: inactive
[26]
  half-life: > 48 h
[13]
  Activity: inactive
[16]
  Activity: Non-toxic
[17]
  Activity: Non-toxic
[27]
  half-life: 11 h
[28]
  half-life: 2 h
[18]
  Activity: Non-toxic
[19]
  Activity: inactive
[20]
  Activity: inactive
[21]
  Activity: inactive
[23]
  Activity: Non-toxic
[24]
  Activity: inactive
[25]
  Activity: inactive
[29]
  half-life: 28 h
[30]
  half-life: > 48 h

## BP(=O)(O)CC[C@H]1O[C@@H](n2cc(C)c(=O)[nH]c2=O)C[C@@H]1N=[N+]=[N-]
[1]
  Activity: inactive
[2]
  Activity: Non-toxic
[3]
  Activity: inactive
[5]
  Activity: inactive
[6]
  Activity: inactive
[7]
  Activity: inactive
[8]
  Activity: Non-toxic
[9]
  Activity: inactive
[10]
  Activity: inactive
[11]
  Activity: inactive
[12]
  Stability: Stable
[13]
  Activity: inactive
[14]
  Stability: Stable
[15]
  Stability: Stable
[16]
  Activity: Non-toxic
[17]
  Activity: Non-toxic
[27]
  half-life: 3.1 h
[28]
  half-life: > 48 h
[18]
  Activity: Non-toxic
[19]
  Activity: inactive
[20]
  Activity: inactive
[21]
  Activity: inactive
[23]
  Activity: Non-toxic
[24]
  Activity: inactive
[25]
  Activity: inactive

— ChEMBL document CHEMBL1154819, “Synthesis and antiviral activity of boranophosphonate isosteres of AZT and d4T monophosphates” (Eur J Med Chem, 2010)
